Rows were chosen to be rich in hits. Some 1.5% of all compounds tested hit in one or more screens of this group.
APJ antag: antagonists of human apelin receptor APJ, primary screen, CHO-K1 cells, beta-arrestin complementation, luminescence. P35414. inhibition, % at 20 µM. 0.32% of 330,000 active. AID 2521, 2010;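 active = inhibition above about 40% at 20 µM, limit read from the data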;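 note: cells challenged with 10 nM apelin-13 agonist together with compound; plate controls were apelin-13 plus DMSO wells for no effect and DMSO wells lacking apelin-13 for full effect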
CCR6 antag: CCR6 receptor antagonists, primary screen, cell-based, CHO-K1, luminescence, beta-arrestin, uHTS. CHO-K1 CCR6 PathHunter beta-arrestin, CCL20-stimulated. inhibition, % at 20 µM. 0.49% of 340,000 active. AID 493098, 2011;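 active = compounds whose inhibition of the agonist-driven luminescence signal at 20 µM reaches about 50%, limit read from the data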;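 note: cells stimulated with CCL20 at 14 nM final; plate controls were DMSO with CCL20 for no effect and DMSO without agonist for full effect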
CXCR6 inh: CXCR6 receptor inhibitors, primary screen, cell-based, beta-arrestin, luminescence, CHO-K1 PathHunter, 1536-well; inhibition, % at 20 µM; 0.36% of 360,000 active; C-X-C chemokine receptor type 6 (Homo sapiens), O00574; in the data active = inhibition above about 34%, passing the limit was not always enough;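 note: antagonist mode with CXCL16 agonist at 10 nM final; 0% = 10 nM CXCL16 with DMSO and 100% = unstimulated wells without agonist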
APJ agonist: agonists of human apelin receptor APJ, primary screen, CHO-K1 cells, PathHunter beta-arrestin, luminescence | P35414 | 0% DMSO wells, 100% apelin | activation, % at 20 µM | 0.11% of 330,000 active | AID 2520, 2010;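 active = activation more than six SD over the plate average, tested at 20 µM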;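 note: 0% = DMSO alone and 100% = apelin-13 at 10 nM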
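Assay system: engineered CHO-K1 APJ arrestin reporter cells; Amount: 1000 CHO-K1 reporter cells seeded per well; Dosing: one dose, 20 µM compound, 1% DMSO; Times: compound stimulation 90 min at 25 °C, detection 60 min; Measured by: luminescent beta-gal fragment complementation, chemiluminescent substrate; Read-out: APJ–arrestin association signal; Controls: DMSO vs Apelin-13 10 nM.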
EBI2 block: EBI2 receptor antagonists, beta-arrestin recruitment, primary screen, cell-based, luminescence, 7a,25-OHC stimulation, uHTS | G-protein coupled receptor 183 (Homo sapiens), P32249 | 7a,25-OHC stimulated | inhibition, % at 5 µM | 0.81% of 360,000 active | AID 651636, 2012; in the data active = inhibition above about 38%;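 note: enzyme fragment complementation signal reports receptor beta-arrestin coupling in cells; 0% = agonist plus DMSO wells and 100% = wells without agonist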
Target sequence (P32249 whole entry, looked up, the tested form may be a part): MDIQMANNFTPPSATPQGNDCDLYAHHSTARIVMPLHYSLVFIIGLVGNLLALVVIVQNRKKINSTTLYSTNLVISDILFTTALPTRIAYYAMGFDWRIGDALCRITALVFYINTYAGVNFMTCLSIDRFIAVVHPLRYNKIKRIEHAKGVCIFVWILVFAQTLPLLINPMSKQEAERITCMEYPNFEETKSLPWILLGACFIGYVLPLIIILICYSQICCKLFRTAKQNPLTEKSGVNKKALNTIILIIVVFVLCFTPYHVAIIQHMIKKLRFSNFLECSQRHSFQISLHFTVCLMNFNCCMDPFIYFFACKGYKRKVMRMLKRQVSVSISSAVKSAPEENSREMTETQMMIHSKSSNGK
EBI2 antag conf: EBI2 antagonist hit retest, beta-arrestin, confirmation, cell-based, single concentration, luminescence, 7a,25-OHC stimulation; shares compounds with EBI2 block; 7a,25-OHC antagonism; inhibition, % at 5 µM; 29% of 2,400 active; AID 651997, 2013;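 active = inhibition of at least 50%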
EBI2 ag: EBI2 agonist activity of antagonist hits, confirmation, counter-screen for EBI2 antagonist project, cell-based, single concentration, agonist mode, luminescence; shares compounds with EBI2 block; 2,400 tested, under 10 active; activation, % at 5 µM; EBI2-expressing cells, 60 min; 0% vehicle, 100% 7α,25-dihydroxycholesterol control;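 active = activation of at least 50%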
bGal counter: E. coli beta-galactosidase enzyme inhibition, confirmation, counter-screen for EBI2 antagonist project, biochemical, luminescence, single concentration; 1% of 2,400 active; inhibition, % at 5 µM; purified beta-galactosidase, luminescent Galacton Star, 15 min; shares compounds with EBI2 block;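 active = replicate-average signal at least 3 plate SD below neutral wells, shown as high inhibition, flagging enzyme-inhibiting false positives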;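 note: 0% = DMSO wells with enzyme and 100% = wells lacking enzyme; higher means stronger loss of beta-gal luminescence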
* hit, by the source's call; nt = no result given.

SMILES	APJ antag	CCR6 antag	CXCR6 inh	APJ agonist	EBI2 block	EBI2 antag conf	EBI2 ag	bGal counter
Cc1cc(Cl)cc(Cl)c1OCCOc1cccc2cccnc12	21	24	0	-3	56*	39	4	1
CCc1ccc(OCC(=O)NNC(=O)CSc2nnc(-c3ccc(C)cc3)n2C)cc1	1	12	4	-3	41	nt	nt	nt
Cc1noc(C)c1C(=O)NC1=NCCS1	10	-2	7	-2	-13	nt	nt	nt
O=C1CC/C=C\C[C@@H](CC(=O)N(CCO)Cc2ccccc2)C(=O)NC[C@@H](c2ccccc2)O1	3	8	5	-1	-4	nt	nt	nt
CN(C)C(=O)CNC(=O)CN1C(=O)NC2(CCCc3sccc32)C1=O (stereo unspecified)	-9	-3	-1	0	1	nt	nt	nt
CCOc1ccc(NC(=S)NN(C)C(=S)Nc2ccc(OCC)cc2)cc1	-21	7	-5	4	78*	38	0	-15
COc1ccc(C(=O)NNC(=O)CSc2nnc(-c3ccc(O)cc3)n2C)cc1	1	-10	1	-3	69*	45	0	8
Cc1ccc(S(=O)(=O)NCCC(=O)NNC(=O)COc2ccc(Br)cc2)cc1C	0	13	2	1	63*	25	-1	-15
CC(C)NC(=O)C1CCN(C(=O)c2ccc(-c3ccccc3)cc2)CC1	6	18	-3	-5	44*	42	-2	-20
O=C(Cn1ccc([N+](=O)[O-])n1)NCc1ccccc1	-7	4	4	-3	-5	nt	nt	nt
CCOC(=O)C1(CCCc2ccccc2)CCN(Cc2cnn(C)c2)CC1	7	14	4	-2	14	nt	nt	nt
CC(C)Nc1nc(Nc2ccc(F)cc2)c2sccc2n1	nt	nt	-2	nt	-2	nt	nt	nt
N#C/C(=C/c1ccc2c(c1)OCO2)C(=O)NCCc1c[nH]c2ccccc12	7	13	3	0	51*	44	1	9
Cc1ccc(CNC(=O)C2CCN(S(=O)(=O)c3ccc4c(c3)CC(C)N4C(=O)C3CC3)CC2)cc1 (stereo unspecified)	-9	9	-7	22	79*	45	1	3
N#Cc1c(N)n(-c2ccc(N)cc2)c2nc3ccccc3nc12	5	12	2	-3	-6	nt	nt	nt
Cc1cccc(Oc2ncc(-c3ccc(Cl)cc3)cn2)c1C	12	7	1	1	52*	27	0	2
Cc1[nH]n(-c2ccccc2)c(=O)c1/C=N/O	1	-16	-1	-3	4	nt	nt	nt
O=C(NCCc1ccccc1)c1cccs1	-3	4	3	-5	2	nt	nt	nt
COC(=O)c1cc(=O)n(Cc2ccc(OC)c(OC)c2)c(=Nc2ccc(F)cc2)s1	19	19	7	-4	70*	50*	0	-9
OC(COc1ccc(Cl)cc1)CN1CCC(Cc2ccccc2)CC1 (stereo unspecified)	9	15	-1	-1	60*	35	-2	-10
COCCOC(=O)c1c(NC(=O)CN2CCc3ccccc32)sc(C(N)=O)c1C	4	5	-8	0	70*	22	-1	-11
COc1ccc2cc(C(=O)N3CCN(Cc4ccc5c(c4)OCO5)CC3)[nH]c2c1	-17	14	-9	-1	86*	59*	0	6
Cc1ccc(C(=O)CC(=O)c2ccccc2C)c(O)c1	6	29	20	-3	-9	nt	nt	nt
O=C(Oc1ccc(=O)[nH]n1)c1ccccc1	nt	nt	0	nt	-11	nt	nt	nt
C/C(=N\Nc1nc2ccccc2[nH]1)c1cc2ccccc2o1	-3	23	4	3	16	nt	nt	nt
SMILES	APJ antag	CCR6 antag	CXCR6 inh	APJ agonist	EBI2 block	EBI2 antag conf	EBI2 ag	bGal counter
O=c1[nH]c(CN2CCN(S(=O)(=O)/C=C/c3ccccc3)CC2)nc2cc(Cl)ccc12	3	14	-1	-1	71*	41	-2	-12
COc1nc(OC)nc(Oc2ccc(Cl)cc2[N+](=O)[O-])n1	-15	-3	-11	1	-5	nt	nt	nt
COc1ccc(C2=CC(=O)CC(c3ccccc3)C2)cc1 (stereo unspecified)	14	15	9	0	26	nt	nt	nt
COc1cc(CNCc2ccccn2)ccc1OCc1cccc(Cl)c1	8	-4	2	5	3	nt	nt	nt
Cc1cccc(OCC(=O)N2CCN(C(=O)COc3ccc(Cl)cc3)CC2)c1	0	3	-7	-3	84*	50*	-1	-15
Cc1ccc(CNC(=O)C2CCN(S(=O)(=O)c3c(C)noc3/C=C/c3ccco3)CC2)cc1	-2	16	11	-4	65*	49	2	2
COc1cc(/C=C/C(=O)N2C(=O)c3cccc(N)c3C2=O)cc(OC)c1OC	7	28	2	-5	10	nt	nt	nt
CCCC1NC(=O)c2cc3ccccc3cc2-n2c1nc1ccc(C)cc1c2=O (stereo unspecified)	nt	nt	-8	nt	57*	44	2	7
S=C(NCc1ccco1)N1CCN(c2nc(-c3ccccc3)cs2)CC1	5	-3	-8	0	10	nt	nt	nt
Cc1cc(C)n(-c2nc(SCCN(C)C)c3c4c(sc3n2)COC(C)(C)C4)n1	32	4	6	-6	11	nt	nt	nt
CN(C)c1cc(Nc2ccc(O)cc2)c([N+](=O)[O-])c2nonc12	-11	26	16	-1	-2	nt	nt	nt
CCOc1ccc(C(=O)/C=C/c2ccc(SC)cc2)cc1	-4	11	-1	-3	61*	50*	0	7
COc1ccc(N2CCN(c3nc(Cl)nc(Nc4ccc(F)cc4)n3)CC2)cc1	5	-4	-3	-3	8	nt	nt	nt
O=C(CSc1ccc(Cl)cc1)Nc1ccccc1N1CCN(C(=O)c2ccccc2)CC1	-19	10	4	-3	76*	67*	-1	9

Source: PubChem BioAssay
